Experimental data published in ChEMBL document CHEMBL4145448, “Broad activity of diphenyleneiodonium analogues against Mycobacterium tuberculosis, malaria parasites and bacterial pathogens” (Eur J Med Chem, 2018).
Converted amounts (≈) assume the structure as drawn.

What was measured:
Plasmodium falciparum [1] = experiment: Growth inhibition of CQ-sensitive GFP-fused Plasmodium falciparum D10 after 90 hrs by ethidium bromide staining based flow cytometry; format: functional, organism-based; conditions: D10, 90 h
Method in brief: (§1)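 Parasites cultured in human O+ erythrocytes in RPMI-HEPES pH 7.4 with hypoxanthine, NaHCO3, gentamicin and 0.5% Albumax II under 1% O2/4% CO2 at 37 °C. Synchronised to rings with heparin plus sorbitol. Set up at 1% parasitaemia and 1% haematocrit with 10x compound added. Cultured 90 h to next-cycle trophozoites. Stained with 10 µg/mL ethidium bromide for 1 h, washed, parasitaemia counted by flow cytometry with GFP gating.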

[2] = tested on: Mycobacterium tuberculosis; experiment: Antimycobacterial activity against Mycobacterium tuberculosis H37Rv ATCC 25618 after 7 days by resazurin dye based assay; format: functional; conditions: H37Rv ATCC 25618, 168 h
Method in brief: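 H37Rv grown at 37 °C in 7H9 with 10% ADC, 0.5% glycerol and 0.02% tyloxapol. Compounds serially diluted in water, 0 to 10 µM, in triplicate. Culture adjusted to OD600 0.001 and incubated 7 days at 37 °C. Resazurin (0.05% w/v) added for 4-24 h and fluorescence read at 590 nm. MIC is the lowest concentration giving complete growth inhibition versus untreated. Rifampicin served as control.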

[3] = Selectivity index, ratio of CC50 for human HepG2 cells in presence of 1% FBS to MIC for Mycobacterium tuberculosis H37Rv ATCC 25618; format: toxicity; conditions: read-out: Selectivity Index
[4] = Cytotoxicity against human HepG2 cells after 24 hrs in presence of 10% FBS by resazurin dye based assay; format: cell-based
Method in brief: (§2)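 HepG2 cells seeded at 4000/well in DMEM with 10% FBS and allowed to attach for 24 h at 37 °C, 5% CO2. Compounds added from 300 to 0.14 µM in 3-fold steps and incubated 24 h. 10 µM resazurin added for 2 h, fluorescence read at ex/em 560/590. Percent viability computed relative to untreated and negative controls, duplicate wells.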

[5] = Selectivity index, ratio of CC50 for human HepG2 cells in presence of 10% FBS to MIC for Mycobacterium tuberculosis H37Rv ATCC 25618; format: toxicity; conditions: read-out: Selectivity Index
[6] = Cytotoxicity against human HepG2 cells after 24 hrs in presence of 1% FBS by resazurin dye based assay; format: cell-based
Method in brief: as §2, with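 “1%” for “10%”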

[7] = Selectivity index, ratio of CC50 for human HepG2 cells in presence of 10% FBS to IC50 for CQ-sensitive GFP-fused Plasmodium falciparum D10; format: toxicity; conditions: read-out: Ratio IC50
[8] = Selectivity index, ratio of CC50 for human HepG2 cells in presence of 1% FBS to IC50 for CQ-sensitive GFP-fused Plasmodium falciparum D10; format: toxicity; conditions: read-out: Ratio IC50
[9] = Selectivity index, ratio of CC50 for human HepG2 cells in presence of 1% FBS to IC50 for drug-resistant GFP-fused Plasmodium falciparum D10; format: toxicity; conditions: read-out: Ratio IC50
[10] = Selectivity index, ratio of CC50 for human HepG2 cells in presence of 10% FBS to IC50 for drug-resistant GFP-fused Plasmodium falciparum D10; format: toxicity; conditions: read-out: Ratio IC50
Plasmodium falciparum [11] = experiment: Growth inhibition of […] GFP-fused Plasmodium falciparum D10 after 90 hrs by ethidium bromide staining based flow cytometry; format: functional, organism-based; conditions: D10, 90 h; method in brief: as §1

Compound	IC50 (Plasmodium falciparum [1]) [nM]	MIC [2] [µM]	selectivity ratio [3]	CC50 at 24 h [4] [nM]	selectivity ratio [5]	CC50 at 24 h [6] [nM]	selectivity ratio [7]	selectivity ratio [8]	selectivity ratio [9]	selectivity ratio [10]	IC50 (Plasmodium falciparum [11]) [nM]
Fc1ccc(Cl)c2c1[I+]c1ccccc1-2	> 1000	0.27	3.4	2720	10	930					
Cc1cccc2c1-c1cccc(Cl)c1[I+]2	110	0.27	0.22	486	1.8	60.1	5.1	0.63			
FC(F)(F)Oc1cccc2c1-c1ccccc1[I+]2	130	0.25	0.21	251	0.99	50.3	1.9	0.39			
COc1ccc(Cl)c2c1[I+]c1ccccc1-2	130	0.51	0.31	224	0.44	150	1.75	1.2			
Fc1cccc2c1-c1c(Cl)cccc1[I+]2	> 1000	1	0.38	833	0.8	392	< 0.83				
Clc1ccc(Cl)c2c1[I+]c1ccccc1-2	> 1000	0.5	1.8	1850	3.7	894					
FC(F)(F)c1cccc2c1-c1ccccc1[I+]2	130	0.26	0.09	94.7	0.36	23.6	0.72	0.18	0.18	0.7	140
Fc1cccc2c1-c1c(F)cccc1[I+]2	840	0.28	0.32	161	0.58	88.6	0.19	0.11			
Fc1cccc2c1-c1cccc(Cl)c1[I+]2	190	0.27	0.19	386	1.4	52.4	2.1	0.28			
Cc1ccc(Cl)c2c1[I+]c1ccccc1-2	110	0.13	0.74	349	2.8	93	3.1	0.82			
Clc1cccc2c1[I+]c1cccc(Cl)c1-2	360	0.26	0.32	544	2.1	84.6	1.5	0.23			
CO[C@H]1/C=C/O[C@@]2(C)Oc3c(C)c(O)c4c(O)c(c(/C=N/N5CCN(C)CC5)c(O)c4c3C2=O)NC(=O)/C(C)=C\C=C\[C@H](C)[C@H](O)[C@@H](C)[C@@H](O)[C@@H](C)[C@H](OC(C)=O)[C@@H]1C [RIFAMPIN]		0.3 to 0.61 (≈ 0.247 to 0.502 µg/mL)									
